The sample as a whole holds a higher share of hits than the screen did.
GASC1 inh: blocks human GASC-1 (KDM4C) demethylase activity; Q9H3R0; hit rate 0.15% among 96,000; inhibition, % at 12.5 µM; GST-KDM4C 2-372, H3K9me3 peptide, LANCE TR-FRET;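 active = mean replicate inhibition above about 25%, with at least 55% of replicates also reaching it, limit read from the data, passing the limit was not always enough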
Target sequence (Q9H3R0 2-372 limits assumed): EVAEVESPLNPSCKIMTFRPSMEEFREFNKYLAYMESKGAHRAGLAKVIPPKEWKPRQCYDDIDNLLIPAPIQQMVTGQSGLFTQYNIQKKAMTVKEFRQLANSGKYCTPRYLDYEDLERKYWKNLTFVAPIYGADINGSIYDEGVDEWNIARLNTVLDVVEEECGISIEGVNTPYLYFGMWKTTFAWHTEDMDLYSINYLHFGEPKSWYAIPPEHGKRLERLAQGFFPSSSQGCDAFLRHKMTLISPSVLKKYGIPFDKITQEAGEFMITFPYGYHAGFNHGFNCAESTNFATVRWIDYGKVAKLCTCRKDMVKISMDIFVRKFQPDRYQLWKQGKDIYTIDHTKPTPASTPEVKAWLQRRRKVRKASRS
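Compound: one test concentration per compound; Material: GST-GASC-1 enzyme fragment 2-372; Amount: GASC-1 enzyme at 10 nM final in reaction; Also added: H3K9me3 peptide substrate, Fe(II), 2-oxoglutarate; Technique: LANCE TR-FRET; Times: 30 min demethylation and 1 h detection at room temperature.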
T cruzi growth-1: T. cruzi proliferation inhibition; hit rate 5.9% among 77,000; inhibition, % at 8.34 µM; T. cruzi beta-gal in NIH3T3, GalScreen luminescence, 90 h; AID 624255;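 active = mean inhibition above about 93%, with at least 55% of replicates each passing it, limit read from the data, passing the limit was not always enough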
IDH1 mut inh: blocks human IDH1 R132H reductase activity | diaphorase/resazurin fluorescence, 60 min | hit rate 0.18% among 70,000 | inhibition, % at 10 µM; in the data active = inhibition above about 34%;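 note: 0% = DMSO and 100% = no enzyme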
T cruzi growth-2: Trypanosoma cruzi proliferation inhibition | shares compounds with T cruzi growth-1 | T. cruzi beta-gal in NIH3T3, GalScreen luminescence, 90 h | inhibition, % at 8.35 µM | hit rate 72% among 5,600;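 active = mean replicate inhibition above about 95% and at least 55% of replicates individually reaching it, limit read from the data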
T cruzi growth-3: Trypanosoma cruzi proliferation inhibition | shares compounds with T cruzi growth-1 | T. cruzi beta-gal in NIH3T3, GalScreen luminescence, 90 h | inhibition, % at 2.09 µM | hit rate 21% among 5,600;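 active = mean inhibition above about 95%, with at least 55% of replicates also reaching it, limit read from the data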;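 note: plate controls were neutral control median for no effect and positive control median for full effect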
3T3 cytotox: NIH/3T3 (mouse) viability loss; cytotoxicity (signal decrease), % at 8.35 µM; AID 651742; shares compounds with T cruzi growth-1; NIH/3T3 viability, CellTiter-Glo ATP luminescence, 90 h; hit rate 14% among 5,600;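 active = mean signal decrease across replicates above about 35% based on untreated-well scatter, with enough replicates individually passing, limit read from the data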;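 note: 0% = median of neutral control wells and 100% = median of positive control wells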
3T3 cytotox 2: kills mouse NIH/3T3 fibroblasts. AID 651744. NIH/3T3 viability, CellTiter-Glo ATP luminescence, 90 h. inhibition, % at 24.9 µM. shares compounds with T cruzi growth-1. hit rate 56% among 5,600;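 active = mean loss of cell viability signal at or above a set limit, and enough replicates individually reaching it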;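 note: 0% = median of neutral control wells and 100% = median of positive control wells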
* marks the source's active call; other numbers are inactive results.

CC(C)NC(=O)N(C)C[C@H]1OCCCC[C@H](C)Oc2ccc(NC(=O)Nc3ccccc3)cc2C(=O)N([C@H](C)CO)C[C@@H]1C was read as GASC1 inh -1.1, T cruzi growth-1 33.9 and IDH1 mut inh 0.5.
O=C(NCCCN1CCCC1=O)c1cc(-c2ccncc2)nc2ccc(Br)cc12 was read as IDH1 mut inh 0.3.
For C[C@@H](NC(=O)[C@H]1[C@H](CO)[C@H]2Cn3c(cccc3=O)[C@@H]1N2C(=O)C1CC1)c1ccccc1 the results were GASC1 inh -1.4, T cruzi growth-1 103.0*, T cruzi growth-2 30.1, T cruzi growth-3 12.4, 3T3 cytotox 11.0 and 3T3 cytotox 2 2.8.
CC(C)NC(=O)N1[C@H](CO)[C@H](c2ccc(C#CC3CCCC3)cc2)[C@@H]1C#N was read as GASC1 inh -1.7, T cruzi growth-1 92.9 and IDH1 mut inh -0.3.
Screening O=S(=O)(c1cccs1)N1CCCCN2[C@H](CO)[C@@H](c3ccc(Br)cc3)[C@@H]2C1 returned GASC1 inh -1.6 and T cruzi growth-1 88.0.
For C/C=C/c1ccc2c(c1)O[C@H](CN(C)Cc1ccccc1F)[C@H](C)CN([C@H](C)CO)S2(=O)=O the results were GASC1 inh 0.2, T cruzi growth-1 109.5*, IDH1 mut inh 0.0, T cruzi growth-2 102.5*, T cruzi growth-3 68.6, 3T3 cytotox 26.9 and 3T3 cytotox 2 105.5*.
C[C@H](CO)N1C[C@H](C)[C@H](CN(C)Cc2ccc(C(=O)Nc3ccccc3N)cc2)Oc2c(NC(=O)Nc3ccc4c(c3)OCO4)cccc2C1=O was read as GASC1 inh -1.1, T cruzi growth-1 110.3 and IDH1 mut inh 0.0.
`O=C(Nc1cccc(NS(=O)(=O)c2cccc([N+](=O)[O-])c2)c1)c1cccs1` gave IDH1 mut inh -1.3.
Screening Cc1cc(C)c(OCC(=O)Nc2ccccc2-c2nc3ccccc3s2)c(Br)c1 returned IDH1 mut inh 0.4.
For CCC1(C)Cc2c(sc3nnn(CC(=O)Nc4ccc(OC)cc4OC)c(=O)c23)CO1 (stereo not given) the results were IDH1 mut inh -0.1.
Screening Cc1cccc(-c2ccc([C@H]3[C@@H](CO)N4CCCCN(S(=O)(=O)c5cccs5)C[C@H]34)cc2)c1 returned GASC1 inh -1.0 and T cruzi growth-1 71.2.
C[C@@H]1CN([C@@H](C)CO)C(=O)c2cc(NS(=O)(=O)c3ccc(Cl)cc3)ccc2O[C@@H]1CN(C)Cc1ccc(C(F)(F)F)cc1 was read as GASC1 inh -4.0, T cruzi growth-1 125.6*, IDH1 mut inh 1.1, T cruzi growth-2 95.6*, T cruzi growth-3 45.5, 3T3 cytotox 67.7* and 3T3 cytotox 2 104.1*.
For CC(=O)c1ccc(NC(=O)CSc2nncn2C)cc1 the results were IDH1 mut inh 0.0.
For C[C@H](CO)N1C[C@H](C)[C@H](CN(C)Cc2cccc(F)c2)Oc2cc(-c3ccccc3)ccc2S1(=O)=O the results were GASC1 inh 0.2, T cruzi growth-1 120.5*, T cruzi growth-2 108.4*, T cruzi growth-3 68.6, 3T3 cytotox 24.5 and 3T3 cytotox 2 103.5*.
O=C(O)CN(c1ccc([N+](=O)[O-])cc1)S(=O)(=O)c1ccccc1 was read as IDH1 mut inh 0.0.
CN1C(=O)c2cc(NC(=O)c3ccc(F)c(F)c3)ccc2OC[C@H]2O[C@H](CC(=O)N[C@@H]3CCN(Cc4ccccc4)C3)CC[C@H]21 was read as GASC1 inh 1.4 and T cruzi growth-1 90.7.
`Cc1ccc(S(=O)(=O)N(C)C[C@H]2Oc3c(NC(=O)Nc4ccccc4)cccc3C(=O)N([C@H](C)CO)C[C@H]2C)cc1` gave GASC1 inh -0.1, T cruzi growth-1 100.8*, IDH1 mut inh 0.3, T cruzi growth-2 inconclusive, T cruzi growth-3 19.8, 3T3 cytotox 5.9 and 3T3 cytotox 2 47.8*.
CCC(=O)N1CCCCN2[C@H](CO)[C@H](c3ccc(C#Cc4cccnc4)cc3)[C@H]2C1 was read as GASC1 inh -1.3, T cruzi growth-1 101.3*, T cruzi growth-2 100.1*, T cruzi growth-3 39.5, 3T3 cytotox 3.6 and 3T3 cytotox 2 -11.0.
`COc1ccc(S(=O)(=O)n2nc(C)cc2C)cc1N(C)S(=O)(=O)c1ccccc1` gave IDH1 mut inh 0.7.
`O=C(Nc1ccc(F)cc1)N1CCCCN2[C@H](CO)[C@H](c3ccc(C#CC4CC4)cc3)[C@@H]2C1` gave GASC1 inh -0.7, T cruzi growth-1 105.7*, T cruzi growth-2 107.1*, T cruzi growth-3 58.9, 3T3 cytotox 26.0 and 3T3 cytotox 2 23.8.
For COC(=O)c1ccccc1NC(=O)CNC(=O)c1cccs1 the results were IDH1 mut inh -0.4.
`COc1ccc(S(=O)(=O)N(C)C[C@H]2OCCCC[C@@H](C)Oc3ccc(NC(=O)CCCN(C)C)cc3C(=O)N([C@H](C)CO)C[C@@H]2C)cc1` gave GASC1 inh 13.4, T cruzi growth-1 12.9 and IDH1 mut inh -2.7.
CN(C[C@H]1[C@H](c2ccccc2)[C@@H](CO)N1C(=O)C1CCC1)C(=O)c1ccccn1 was read as GASC1 inh 0.4 and T cruzi growth-1 15.0.
For C[C@H](CO)N1C[C@H](C)[C@H](CN(C)C(=O)Nc2ccc(C(F)(F)F)cc2)OCCCC[C@H](C)Oc2ccc(NS(=O)(=O)c3cccs3)cc2C1=O the results were GASC1 inh 0.8, T cruzi growth-1 96.7*, IDH1 mut inh 7.1, T cruzi growth-2 96.8*, T cruzi growth-3 105.0*, 3T3 cytotox -1.9 and 3T3 cytotox 2 1.1.
CC(C)(C)C1CCc2c(sc(NC(=O)CSc3n[nH]c(-c4ccncc4)n3)c2C#N)C1 (stereo not given) was read as IDH1 mut inh 13.5.
COC(=O)c1ccc(OC(=O)CS(=O)c2ccc(C(F)(F)F)cc2[N+](=O)[O-])cc1 (stereo not given) was read as IDH1 mut inh 0.2.
Screening O=c1c2ccccc2nc(-c2ccco2)n1CCN1CCOCC1 returned IDH1 mut inh 0.7.
`CN(C)CC#Cc1ccc([C@H]2[C@H](CO)N3CCCCN(C(=O)Nc4ccccc4F)C[C@@H]23)cc1` gave GASC1 inh 4.1 and T cruzi growth-1 -21.0.
`NC(=O)C1CC(=O)N(c2ccc(OCC(=O)Nc3cc(Cl)cc(Cl)c3)cc2)C1` (stereo not given) gave IDH1 mut inh -0.2.
Screening C[C@@H]1CCCCO[C@@H](CN(C)Cc2ccc(C(F)(F)F)cc2)[C@H](C)CN([C@H](C)CO)C(=O)c2cc(NS(=O)(=O)c3cccs3)ccc2O1 returned GASC1 inh -1.1, T cruzi growth-1 113.7*, IDH1 mut inh 0.7, T cruzi growth-2 98.0*, T cruzi growth-3 113.7*, 3T3 cytotox -10.4 and 3T3 cytotox 2 104.3*.
Screening OCC1(CO)COC(COc2ccccc2)=N1 returned IDH1 mut inh 0.2.
`C[C@@H]1CN([C@H](C)CO)C(=O)c2cc(Br)cnc2O[C@@H]1CN(C)C(=O)c1ccccn1` gave GASC1 inh 1.3 and IDH1 mut inh -0.7.
